Results published in the M2OR odorant receptor database.

Legend:
Conditions in all cases: stereoisomer not certain
UniProt A2ATE5 = target: T1, UniProt A2ATE5
T1 sequence (whole entry): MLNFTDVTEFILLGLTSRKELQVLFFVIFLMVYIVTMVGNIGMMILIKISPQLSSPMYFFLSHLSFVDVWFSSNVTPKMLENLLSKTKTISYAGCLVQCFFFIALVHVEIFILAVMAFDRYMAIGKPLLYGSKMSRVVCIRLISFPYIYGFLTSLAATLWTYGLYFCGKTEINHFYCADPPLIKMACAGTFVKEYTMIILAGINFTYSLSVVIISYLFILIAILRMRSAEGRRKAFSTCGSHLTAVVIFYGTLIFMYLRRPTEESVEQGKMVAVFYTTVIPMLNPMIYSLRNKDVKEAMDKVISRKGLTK
Procedure, shortened: (§1)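 Whether a receptor–molecule pair is responsive (active) rests on the original authors' judgment that its measured signal was statistically different from baseline. Pairs without that judgment are non-responsive (inactive). Sources used varied assay methods, commonly transient luciferase assays in mammalian cell lines.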

UniProt A2AVB0 = target: T2, UniProt A2AVB0
T2 sequence (whole entry): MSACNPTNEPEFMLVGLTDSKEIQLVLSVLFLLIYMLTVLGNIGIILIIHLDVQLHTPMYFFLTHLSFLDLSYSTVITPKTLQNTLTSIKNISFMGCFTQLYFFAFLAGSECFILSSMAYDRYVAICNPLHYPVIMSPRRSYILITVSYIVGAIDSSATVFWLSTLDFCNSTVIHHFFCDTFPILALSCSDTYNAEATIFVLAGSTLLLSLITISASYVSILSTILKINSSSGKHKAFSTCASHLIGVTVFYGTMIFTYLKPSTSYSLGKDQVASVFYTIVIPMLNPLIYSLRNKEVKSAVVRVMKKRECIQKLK
Procedure, shortened: as §1

UniProt E9PVX1 = target: T3, UniProt E9PVX1
T3 sequence (whole entry): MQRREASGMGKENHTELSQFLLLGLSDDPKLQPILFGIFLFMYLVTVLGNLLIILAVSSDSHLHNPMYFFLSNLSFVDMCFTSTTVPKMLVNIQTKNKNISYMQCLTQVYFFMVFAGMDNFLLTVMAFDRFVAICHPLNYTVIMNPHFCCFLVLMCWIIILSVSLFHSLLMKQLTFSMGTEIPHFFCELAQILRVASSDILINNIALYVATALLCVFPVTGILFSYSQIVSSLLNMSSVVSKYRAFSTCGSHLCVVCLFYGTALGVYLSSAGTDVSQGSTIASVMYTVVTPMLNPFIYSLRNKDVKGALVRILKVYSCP
Procedure, shortened: as §1

UniProt E9PZ66 = target: T4, UniProt E9PZ66
T4 sequence (whole entry): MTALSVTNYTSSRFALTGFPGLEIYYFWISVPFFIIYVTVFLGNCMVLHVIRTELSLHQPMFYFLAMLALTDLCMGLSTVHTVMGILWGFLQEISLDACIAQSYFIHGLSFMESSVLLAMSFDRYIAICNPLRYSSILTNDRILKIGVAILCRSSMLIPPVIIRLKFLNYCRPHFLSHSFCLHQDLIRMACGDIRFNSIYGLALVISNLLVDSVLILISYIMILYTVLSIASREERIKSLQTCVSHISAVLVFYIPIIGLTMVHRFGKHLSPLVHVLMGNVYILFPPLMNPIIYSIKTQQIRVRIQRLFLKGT
Procedure, shortened: as §1

UniProt E9Q4X7 = target: T5, UniProt E9Q4X7
T5 sequence (whole entry): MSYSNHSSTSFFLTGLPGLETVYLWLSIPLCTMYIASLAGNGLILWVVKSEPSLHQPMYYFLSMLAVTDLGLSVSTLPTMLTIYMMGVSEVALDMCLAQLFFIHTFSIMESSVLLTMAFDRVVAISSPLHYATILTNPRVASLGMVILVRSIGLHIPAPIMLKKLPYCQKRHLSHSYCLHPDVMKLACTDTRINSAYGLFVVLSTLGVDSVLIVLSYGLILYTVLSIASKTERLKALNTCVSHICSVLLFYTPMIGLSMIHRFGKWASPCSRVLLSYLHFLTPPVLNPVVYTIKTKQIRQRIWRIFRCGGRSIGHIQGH
Procedure, shortened: as §1

UniProt E9Q546 = target: T6, UniProt E9Q546
T6 sequence (whole entry): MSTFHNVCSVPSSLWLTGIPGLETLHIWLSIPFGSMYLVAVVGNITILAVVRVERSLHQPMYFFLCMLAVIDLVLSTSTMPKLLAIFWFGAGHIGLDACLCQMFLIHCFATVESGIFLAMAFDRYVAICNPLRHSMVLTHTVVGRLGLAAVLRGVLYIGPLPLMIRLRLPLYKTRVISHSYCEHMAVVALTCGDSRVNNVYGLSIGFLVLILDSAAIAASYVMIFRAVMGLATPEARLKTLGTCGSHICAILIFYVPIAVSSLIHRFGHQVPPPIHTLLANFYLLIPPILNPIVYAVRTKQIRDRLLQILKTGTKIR
Procedure, shortened: as §1

UniProt E9Q6Z7 = target: T7, UniProt E9Q6Z7
T7 sequence (whole entry): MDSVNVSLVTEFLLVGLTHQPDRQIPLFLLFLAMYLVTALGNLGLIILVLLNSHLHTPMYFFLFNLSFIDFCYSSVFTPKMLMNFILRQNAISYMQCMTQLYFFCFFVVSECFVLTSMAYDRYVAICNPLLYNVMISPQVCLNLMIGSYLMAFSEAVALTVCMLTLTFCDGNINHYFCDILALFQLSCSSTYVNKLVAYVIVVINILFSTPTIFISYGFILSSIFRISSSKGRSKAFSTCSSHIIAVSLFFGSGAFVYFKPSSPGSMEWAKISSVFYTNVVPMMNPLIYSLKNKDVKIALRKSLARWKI
Procedure, shortened: as §1

UniProt E9Q9Z6 = target: T8, UniProt E9Q9Z6
T8 sequence (whole entry): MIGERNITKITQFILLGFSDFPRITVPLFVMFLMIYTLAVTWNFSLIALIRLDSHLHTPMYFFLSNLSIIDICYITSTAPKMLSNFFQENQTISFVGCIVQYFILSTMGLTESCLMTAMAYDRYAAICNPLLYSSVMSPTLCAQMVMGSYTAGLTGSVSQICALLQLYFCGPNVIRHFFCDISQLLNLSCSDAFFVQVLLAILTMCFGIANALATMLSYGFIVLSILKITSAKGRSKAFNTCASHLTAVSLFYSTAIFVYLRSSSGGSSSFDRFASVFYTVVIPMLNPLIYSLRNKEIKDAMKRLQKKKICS
Procedure, shortened: as §1

UniProt A2AVA9 = target: UniProt A2AVA9
Procedure, shortened: as §1

UniProt A2AVB5 = target: T9, UniProt A2AVB5
T9 sequence (whole entry): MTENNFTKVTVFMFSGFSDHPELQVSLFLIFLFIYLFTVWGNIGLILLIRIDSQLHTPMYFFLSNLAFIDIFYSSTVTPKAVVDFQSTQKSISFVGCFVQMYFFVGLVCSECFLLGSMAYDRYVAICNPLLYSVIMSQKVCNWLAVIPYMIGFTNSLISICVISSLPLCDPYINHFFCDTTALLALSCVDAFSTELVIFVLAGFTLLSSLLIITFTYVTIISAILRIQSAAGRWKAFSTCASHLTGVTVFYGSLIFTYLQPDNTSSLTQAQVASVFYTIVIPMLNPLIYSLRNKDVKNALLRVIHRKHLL
Procedure, shortened: as §1

UniProt A2AVC3 = target: UniProt A2AVC3
Procedure, shortened: as §1

UniProt B2RVX8 = target: T10, UniProt B2RVX8
T10 sequence (whole entry): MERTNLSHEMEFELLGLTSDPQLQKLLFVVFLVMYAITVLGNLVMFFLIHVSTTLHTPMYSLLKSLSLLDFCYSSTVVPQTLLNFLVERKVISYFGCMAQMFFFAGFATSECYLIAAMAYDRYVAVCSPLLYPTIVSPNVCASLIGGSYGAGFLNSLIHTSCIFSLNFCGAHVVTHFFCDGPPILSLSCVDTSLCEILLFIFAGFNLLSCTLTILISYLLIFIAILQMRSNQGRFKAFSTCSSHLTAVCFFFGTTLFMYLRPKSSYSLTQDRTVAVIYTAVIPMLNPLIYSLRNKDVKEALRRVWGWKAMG
Procedure, shortened: as §1

UniProt E9PXH6 = target: UniProt E9PXH6
Procedure, shortened: as §1

UniProt E9Q891 = target: UniProt E9Q891
Procedure, shortened: as §1

UniProt K7N5T5 = target: UniProt K7N5T5
Procedure, shortened: as §1

UniProt K7N609 = target: T11, UniProt K7N609
T11 sequence (whole entry): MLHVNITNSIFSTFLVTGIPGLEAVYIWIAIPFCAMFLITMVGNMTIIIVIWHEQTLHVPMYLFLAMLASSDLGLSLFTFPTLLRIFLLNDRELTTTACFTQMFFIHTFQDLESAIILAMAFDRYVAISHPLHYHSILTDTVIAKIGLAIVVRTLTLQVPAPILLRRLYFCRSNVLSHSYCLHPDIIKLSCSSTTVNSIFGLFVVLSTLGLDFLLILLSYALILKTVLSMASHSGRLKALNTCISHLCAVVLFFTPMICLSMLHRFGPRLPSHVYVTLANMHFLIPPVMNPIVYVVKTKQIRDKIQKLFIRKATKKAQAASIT
Procedure, shortened: as §1

UniProt E9PX47 = target: T12, UniProt E9PX47
T12 sequence (whole entry): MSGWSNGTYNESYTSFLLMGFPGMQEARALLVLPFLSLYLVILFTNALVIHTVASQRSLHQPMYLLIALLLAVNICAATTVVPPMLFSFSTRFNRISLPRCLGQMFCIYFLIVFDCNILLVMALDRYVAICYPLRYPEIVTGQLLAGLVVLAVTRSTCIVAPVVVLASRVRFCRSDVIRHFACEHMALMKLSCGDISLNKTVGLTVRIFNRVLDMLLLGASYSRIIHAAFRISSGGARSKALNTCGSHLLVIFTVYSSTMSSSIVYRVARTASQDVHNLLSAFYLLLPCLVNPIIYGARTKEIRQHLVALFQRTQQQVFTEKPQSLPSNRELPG
Procedure, shortened: as §1

UniProt E9PXN3 = target: T13, UniProt E9PXN3
T13 sequence (whole entry): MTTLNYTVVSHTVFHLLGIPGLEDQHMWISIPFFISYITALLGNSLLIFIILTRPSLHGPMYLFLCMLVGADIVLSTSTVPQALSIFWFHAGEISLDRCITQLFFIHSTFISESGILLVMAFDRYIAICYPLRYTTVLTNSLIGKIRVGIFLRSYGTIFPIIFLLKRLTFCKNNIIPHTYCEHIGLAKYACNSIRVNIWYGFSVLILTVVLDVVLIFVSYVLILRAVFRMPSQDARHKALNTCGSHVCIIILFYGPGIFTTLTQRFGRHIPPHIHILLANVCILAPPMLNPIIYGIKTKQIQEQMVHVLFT
Procedure, shortened: as §1

Measured: odorant receptor agonist call;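 also: active if original authors judged signal statistically different from baseline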

UniProt A2AVC3, sequence (A2AVC3 as listed by the source): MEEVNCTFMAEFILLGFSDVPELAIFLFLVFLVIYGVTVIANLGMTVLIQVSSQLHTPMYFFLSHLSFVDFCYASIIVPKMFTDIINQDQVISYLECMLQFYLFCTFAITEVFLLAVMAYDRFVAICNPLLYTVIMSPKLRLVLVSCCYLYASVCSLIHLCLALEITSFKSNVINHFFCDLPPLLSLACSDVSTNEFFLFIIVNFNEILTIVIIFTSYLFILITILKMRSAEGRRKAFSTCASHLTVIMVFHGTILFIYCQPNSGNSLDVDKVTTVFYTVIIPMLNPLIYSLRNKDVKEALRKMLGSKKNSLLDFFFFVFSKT
UniProt K7N5T5, sequence (K7N5T5 as listed by the source): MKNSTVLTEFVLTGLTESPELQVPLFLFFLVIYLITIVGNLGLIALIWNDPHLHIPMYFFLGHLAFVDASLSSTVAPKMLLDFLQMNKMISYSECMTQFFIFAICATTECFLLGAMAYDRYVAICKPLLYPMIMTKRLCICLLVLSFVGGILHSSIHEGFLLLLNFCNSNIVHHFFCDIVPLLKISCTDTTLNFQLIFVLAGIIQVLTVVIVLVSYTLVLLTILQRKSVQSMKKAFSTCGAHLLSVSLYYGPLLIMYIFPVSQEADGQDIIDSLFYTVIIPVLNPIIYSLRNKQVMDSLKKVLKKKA
UniProt E9Q891, sequence (E9Q891 as listed by the source): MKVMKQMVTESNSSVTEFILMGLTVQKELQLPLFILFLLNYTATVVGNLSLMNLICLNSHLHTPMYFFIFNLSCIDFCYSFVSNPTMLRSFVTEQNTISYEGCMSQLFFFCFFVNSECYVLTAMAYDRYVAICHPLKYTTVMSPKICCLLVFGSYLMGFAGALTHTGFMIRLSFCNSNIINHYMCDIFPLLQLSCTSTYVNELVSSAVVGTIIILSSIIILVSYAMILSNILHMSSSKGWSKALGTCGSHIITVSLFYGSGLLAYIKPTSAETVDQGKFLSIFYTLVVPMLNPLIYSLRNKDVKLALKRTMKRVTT
UniProt A2AVA9, sequence (A2AVA9 as listed by the source): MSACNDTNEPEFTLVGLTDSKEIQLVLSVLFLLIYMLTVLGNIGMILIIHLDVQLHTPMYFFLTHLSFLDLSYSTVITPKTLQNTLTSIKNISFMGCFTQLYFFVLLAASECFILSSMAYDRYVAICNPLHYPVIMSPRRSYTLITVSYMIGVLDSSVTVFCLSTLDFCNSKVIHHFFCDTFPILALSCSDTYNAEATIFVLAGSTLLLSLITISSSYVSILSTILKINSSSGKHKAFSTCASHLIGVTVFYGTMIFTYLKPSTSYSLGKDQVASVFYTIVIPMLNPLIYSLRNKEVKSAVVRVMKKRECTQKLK
UniProt E9PXH6, sequence (E9PXH6 as listed by the source): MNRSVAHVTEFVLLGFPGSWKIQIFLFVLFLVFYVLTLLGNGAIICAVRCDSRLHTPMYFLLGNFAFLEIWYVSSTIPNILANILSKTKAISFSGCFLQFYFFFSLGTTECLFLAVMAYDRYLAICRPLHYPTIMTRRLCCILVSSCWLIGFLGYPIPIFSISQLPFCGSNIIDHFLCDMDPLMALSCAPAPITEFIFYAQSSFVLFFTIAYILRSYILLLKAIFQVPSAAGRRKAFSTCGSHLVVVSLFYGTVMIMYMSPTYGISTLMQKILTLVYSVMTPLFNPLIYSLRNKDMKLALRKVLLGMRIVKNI

CCC(C)O (stereo not drawn)
inactive: UniProt A2ATE5 | UniProt A2AVB0 | UniProt E9PVX1 | UniProt E9PZ66 | UniProt E9Q4X7 | UniProt E9Q546 | UniProt E9Q6Z7

CC1CC=CCCCCCCCCCC(=O)C1 (stereo not drawn)
inactive: UniProt A2ATE5 | UniProt A2AVB0 | UniProt E9PVX1 | UniProt E9PZ66 | UniProt E9Q4X7 | UniProt E9Q546 | UniProt E9Q6Z7
active: UniProt E9Q9Z6

O=c1ccc2ccccc2o1
active: UniProt A2AVA9 | UniProt A2AVB5 | UniProt E9PXH6 | UniProt E9Q891
inactive: UniProt A2AVC3 | UniProt B2RVX8 | UniProt E9Q546 | UniProt K7N5T5 | UniProt K7N609

CSSCc1ccco1
inactive: UniProt A2ATE5 | UniProt A2AVB0 | UniProt E9PVX1 | UniProt E9PZ66 | UniProt E9Q4X7 | UniProt E9Q546 | UniProt E9Q6Z7

CC(=O)OCCc1ccccc1
inactive: UniProt A2ATE5 | UniProt A2AVB0 | UniProt E9PVX1 | UniProt E9PZ66 | UniProt E9Q4X7 | UniProt E9Q546 | UniProt E9Q6Z7

CCCCCCCCC=CC=O
inactive: UniProt A2ATE5 | UniProt A2AVB0 | UniProt E9PVX1 | UniProt E9PZ66 | UniProt E9Q4X7 | UniProt E9Q546 | UniProt E9Q6Z7

CCCCOC(=O)CCC
inactive: UniProt E9PX47 | UniProt E9PXN3

CCCCCCCCCCCC(=O)O
active: UniProt E9PXN3
